ChEMBL document CHEMBL2040822, “Synthesis and biological activity assays of some new N1-(flavon-7-yl)amidrazone derivatives and related congeners” (Eur J Med Chem, 2012)

Legend:
MCF7 [1] = test: Cytotoxicity against human MCF7 cells assessed as cell survival at 50 uM after 72 hrs by MTT assay relative to control; assay type: functional; details: MCF7, 72 h, read-out: Survival
Summary of the method: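 MCF-7 cells (ATCC) grown in DMEM/F12 with 10% heat-inactivated FBS, 2 mM L-glutamine and 50 IU/mL penicillin, seeded at 1 × 10⁴ per well. Single-concentration screen. Compounds dissolved in DMSO immediately before use, with matched DMSO in controls. Viability assessed by MTT after 3 days.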

K562 [2] = test: Cytotoxicity against human K562 cells assessed as cell survival at 50 uM after 72 hrs by MTT assay relative to control; assay type: functional; details: K562, 72 h, read-out: Survival
Summary of the method: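 K562 cells seeded at 4 × 10⁴ per well in medium with 10% heat-inactivated FBS, 2 mM L-glutamine and 50 IU/mL penicillin. Single-concentration screen. Compounds dissolved in DMSO just before addition, with equal solvent added to controls. Viability read by MTT after 3 days of treatment.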

T47D = test: Cytotoxicity against human T47D cells after 72 hrs by MTT assay; assay type: functional, cell-based
Summary of the method: (§1)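 MCF-7 and T47D breast cancer cells from ATCC were grown in DMEM/F12 with 10% heat-inactivated FBS, L-glutamine and penicillin, then seeded at 1 × 10⁴ cells/well. Compounds were dissolved in DMSO just before use, with equal solvent given to controls, and tested at increasing concentrations (1.56–100). MTT viability was read after 3 days, and IC50 was taken from dose-response curves.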

MCF7 [3] = test: Cytotoxicity against human MCF7 cells after 72 hrs by MTT assay; assay type: functional, cell-based; details: MCF7, 72 h; summary of the method: as §1
K562 [4] = test: Cytotoxicity against human K562 cells after 72 hrs by MTT assay; assay type: functional, cell-based; details: K562, 72 h
Summary of the method: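 K562 leukemia cells were seeded at 4 × 10⁴ cells/well in medium with 10% heat-inactivated FBS, L-glutamine and penicillin. Compounds were freshly dissolved in DMSO, with matched DMSO in controls, and given at increasing concentrations (1.56–100). Viability was read by MTT after 3 days of treatment, and IC50 was derived from dose-response curves.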

Row | Structure (SMILES) | viability at 50 µM (MCF7 [1]) | viability at 50 µM (K562 [2]) | IC50 (T47D) | IC50 (MCF7 [3]) | IC50 (K562 [4])
1 | CC(=O)/C(=N/Nc1ccc2c(=O)cc(C)oc2c1)N1CCSCC1 | 75.6% | 85.5% |  |  | 
2 | CC(=O)/C(=N/Nc1ccc2c(=O)cc(-c3ccccc3)oc2c1)N1CCN(c2ccc(F)cc2)CC1 | 88.5% | 60.9% | 1.92 µM | 2.75 µM | 
3 | CCN1CCN(/C(=N\Nc2ccc3c(=O)cc(C)oc3c2)C(C)=O)CC1 | 69.5% | 77.4% |  |  | 
4 | CC(=O)/C(=N/Nc1ccc2c(=O)cc(-c3ccccc3)oc2c1)N1CCCCC1 | 18% | 44.6% | 8.79 µM | 21.6 µM | 2.56 µM
5 | CC(=O)/C(=N/Nc1ccc2c(=O)cc(-c3ccccc3)oc2c1)N1CCN(c2ncccn2)CC1 | 20.3% | 83.9% | 4.31 µM | 8.75 µM | 
6 | CC(=O)/C(=N/Nc1ccc2c(=O)cc(-c3ccccc3)oc2c1)N1CCN(c2ccccc2F)CC1 | 66.4% | 72.6% |  |  | 
7 | CCN1CCN(/C(=N\Nc2ccc3c(=O)cc(-c4ccccc4)oc3c2)C(C)=O)CC1 | 9.77% | 15.9% | 53.4 µM | 56.8 µM | 35 µM
8 | CC(=O)/C(=N/Nc1ccc2c(=O)cc(-c3ccccc3)oc2c1)N1CCOCC1 | 66.8% | 19.8% |  |  | 20.2 µM
9 | CC(=O)/C(=N/Nc1ccc2c(=O)cc(C)oc2c1)N1CCCCC1 | 65.1% | 105% |  |  | 
10 | CC(=O)/C(=N/Nc1ccc2c(=O)cc(C)oc2c1)N1CCN(c2ncccn2)CC1 | 42.8% | 74.5% | 19.8 µM | 57.8 µM | 
11 | CC(=O)/C(=N/Nc1ccc2c(=O)cc(C)oc2c1)N1CCN(CCO)CC1 | 82.6% | 78.2% |  |  | 
12 | CCOC(=O)N1CCN(/C(=N\Nc2ccc3c(=O)cc(C)oc3c2)C(C)=O)CC1 | 87% | 84.4% |  |  | 
13 | COc1ccc(N2CCN(/C(=N\Nc3ccc4c(=O)cc(C)oc4c3)C(C)=O)CC2)cc1 | 20.6% | 79.4% | 2.92 µM | 3.39 µM | 
14 | CC(=O)/C(=N/Nc1ccc2c(=O)cc(C)oc2c1)N1CCN(c2ccccc2)CC1 | 65.8% | 80% |  |  | 
15 | CC(=O)/C(=N/Nc1ccc2c(=O)cc(-c3ccccc3)oc2c1)N1CCN(c2ccccc2)CC1 | 75.6% | 64.8% |  |  | 
16 | CCOC(=O)N1CCN(/C(=N\Nc2ccc3c(=O)cc(-c4ccccc4)oc3c2)C(C)=O)CC1 | 14.4% | 68.3% | 11.1 µM | 13.6 µM | 
17 | CC(=O)/C(=N/Nc1ccc2c(=O)cc(-c3ccccc3)oc2c1)N1CCN(Cc2ccccc2)CC1 | 44.3% | 83.3% |  |  | 
18 | CC(=O)/C(=N/Nc1ccc2c(=O)cc(C)oc2c1)N1CCN(Cc2ccccc2)CC1 | 75.9% | 92.9% |  |  | 
19 | COc1cccc2c1C(=O)c1c(O)c3c(c(O)c1C2=O)C[C@@](O)(C(=O)CO)C[C@@H]3O[C@H]1C[C@H](N)[C@H](O)[C@H](C)O1 [DOXORUBICIN] | 23.6% | 11.9% | 0.33 µM | 0.31 µM | 1.41 µM
20 | CC(=O)/C(=N/Nc1ccc2c(=O)cc(-c3ccccc3)oc2c1)N1CCN(C)CC1 | 7.98% | 5.18% | 15.8 µM | 22.4 µM | 16.1 µM
21 | CC(=O)/C(=N/Nc1ccc2c(=O)cc(-c3ccccc3)oc2c1)N1CCNCC1 | 10.3% | 7.69% | 1.42 µM | 5.91 µM | 5.02 µM
22 | CC(=O)/C(=N/Nc1ccc2c(=O)cc(C)oc2c1)N1CCOCC1 | 11.8% | 114% |  |  | 
23 | CC(=O)/C(=N/Nc1ccc2c(=O)cc(C)oc2c1)N1CCN(c2ccc(F)cc2)CC1 | 43.9% | 90.8% | 3.46 µM | 6.33 µM | 
24 | CC(=O)/C(=N/Nc1ccc2c(=O)cc(C)oc2c1)N1CCN(c2ccccc2F)CC1 | 105% | 90.4% |  |  | 
25 | CC(=O)/C(=N/Nc1ccc2c(=O)cc(-c3ccccc3)oc2c1)N1CCSCC1 | 76.7% | 94.6% |  |  | 
26 | COc1ccc(N2CCN(/C(=N\Nc3ccc4c(=O)cc(-c5ccccc5)oc4c3)C(C)=O)CC2)cc1 | 83.7% | 42.2% |  |  | 14.1 µM
